{
  "source": "paper PMC3270411",
  "about": "(Chemistry & biology, 2012)",
  "key": {"[1]": {"test_system": "panel of 442 distinct kinases", "assay": "KINOMEscan kinase-binding panel"}, "IRAK1 [2]": {"target": "T1, IRAK1 (Homo sapiens, UniProt P51617)", "T1 sequence (P51617 whole entry, species assumed)": "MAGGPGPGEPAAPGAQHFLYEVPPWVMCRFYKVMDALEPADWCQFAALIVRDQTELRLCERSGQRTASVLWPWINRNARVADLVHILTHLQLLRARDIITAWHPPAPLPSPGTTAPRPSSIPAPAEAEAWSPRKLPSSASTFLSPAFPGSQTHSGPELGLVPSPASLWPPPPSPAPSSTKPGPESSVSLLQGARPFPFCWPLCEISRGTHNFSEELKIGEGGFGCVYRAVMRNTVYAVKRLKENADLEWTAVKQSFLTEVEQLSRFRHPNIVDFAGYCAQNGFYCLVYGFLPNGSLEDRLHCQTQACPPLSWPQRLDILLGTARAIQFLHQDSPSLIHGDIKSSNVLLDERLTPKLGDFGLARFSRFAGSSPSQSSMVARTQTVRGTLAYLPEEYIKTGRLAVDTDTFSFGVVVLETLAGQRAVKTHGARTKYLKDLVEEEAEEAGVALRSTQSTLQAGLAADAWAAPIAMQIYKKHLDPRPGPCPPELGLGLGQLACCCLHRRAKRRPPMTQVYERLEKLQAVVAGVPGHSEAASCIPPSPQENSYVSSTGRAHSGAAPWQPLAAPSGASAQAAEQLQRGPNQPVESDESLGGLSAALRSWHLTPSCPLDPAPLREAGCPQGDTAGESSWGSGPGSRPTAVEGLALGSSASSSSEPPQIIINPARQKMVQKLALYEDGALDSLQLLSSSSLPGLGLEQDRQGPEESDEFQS", "assay": "follow-up IC50 determination after enzymatic panel", "assay_type": "biochemical"}, "ERK8": {"target": "ERK8 (Homo sapiens, UniProt Q8TD08)", "sequence (Q8TD08 whole entry)": "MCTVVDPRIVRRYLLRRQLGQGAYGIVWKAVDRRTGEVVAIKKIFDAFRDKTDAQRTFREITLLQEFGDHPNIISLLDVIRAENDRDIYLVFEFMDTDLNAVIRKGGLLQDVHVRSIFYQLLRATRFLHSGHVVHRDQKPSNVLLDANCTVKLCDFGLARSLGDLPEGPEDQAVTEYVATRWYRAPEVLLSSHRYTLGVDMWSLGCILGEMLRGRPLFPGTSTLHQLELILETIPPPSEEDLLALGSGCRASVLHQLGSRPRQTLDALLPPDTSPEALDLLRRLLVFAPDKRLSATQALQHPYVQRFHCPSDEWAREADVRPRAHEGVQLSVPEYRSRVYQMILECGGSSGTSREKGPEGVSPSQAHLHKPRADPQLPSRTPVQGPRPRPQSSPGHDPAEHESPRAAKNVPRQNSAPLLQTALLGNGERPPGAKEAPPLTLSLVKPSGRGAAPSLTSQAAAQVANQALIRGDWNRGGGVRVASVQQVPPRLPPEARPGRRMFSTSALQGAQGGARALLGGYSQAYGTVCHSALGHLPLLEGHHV", "assay": "follow-up IC50 determination after enzymatic panel", "assay_type": "biochemical"}, "NUAK1": {"target": "NUAK1 (Homo sapiens, UniProt O60285)", "sequence (O60285 whole entry)": "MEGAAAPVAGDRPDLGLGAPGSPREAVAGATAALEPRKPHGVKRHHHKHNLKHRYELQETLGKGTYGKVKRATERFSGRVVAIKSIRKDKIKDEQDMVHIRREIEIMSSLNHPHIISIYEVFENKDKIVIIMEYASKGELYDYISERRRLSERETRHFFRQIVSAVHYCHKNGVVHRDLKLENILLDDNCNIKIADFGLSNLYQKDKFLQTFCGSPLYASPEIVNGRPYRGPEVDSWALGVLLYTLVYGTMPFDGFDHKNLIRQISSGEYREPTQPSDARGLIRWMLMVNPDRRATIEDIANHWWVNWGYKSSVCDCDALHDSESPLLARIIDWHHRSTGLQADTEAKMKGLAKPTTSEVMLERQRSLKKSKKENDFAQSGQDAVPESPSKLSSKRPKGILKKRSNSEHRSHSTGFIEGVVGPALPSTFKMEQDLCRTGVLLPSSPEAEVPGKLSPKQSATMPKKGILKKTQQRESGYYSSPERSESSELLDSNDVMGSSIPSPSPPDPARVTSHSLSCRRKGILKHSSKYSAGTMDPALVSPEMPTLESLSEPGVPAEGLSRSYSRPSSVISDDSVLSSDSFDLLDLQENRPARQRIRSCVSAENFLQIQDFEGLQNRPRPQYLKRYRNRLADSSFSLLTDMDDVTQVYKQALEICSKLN", "assay": "follow-up IC50 determination after enzymatic panel", "assay_type": "biochemical"}, "[3]": {"test_system": "potential additional kinase targets", "assay": "follow-up biochemical and binding assays on potent binding targets", "settings": "enzymatic assay or dissociation constant follow-up"}, "JNK3": {"target": "JNK3 (Homo sapiens, UniProt P53779)", "assay": "intact protein mass spectrometry of inhibitor-labeled JNK3", "assay_type": "binding", "settings": "incubation with JNK3, electrospray mass spectrometry"}, "IRAK1 [4]": {"target": "T1, IRAK1", "assay": "enzymatic kinase assay on potential off-target", "assay_type": "biochemical", "settings": "IC50 (nM) (enzymatic) IRAK1"}, "KIT(L576P)": {"target": "KIT(L576P) (Homo sapiens, UniProt P10721, L576P)", "sequence (P10721 26-976 L576P)": "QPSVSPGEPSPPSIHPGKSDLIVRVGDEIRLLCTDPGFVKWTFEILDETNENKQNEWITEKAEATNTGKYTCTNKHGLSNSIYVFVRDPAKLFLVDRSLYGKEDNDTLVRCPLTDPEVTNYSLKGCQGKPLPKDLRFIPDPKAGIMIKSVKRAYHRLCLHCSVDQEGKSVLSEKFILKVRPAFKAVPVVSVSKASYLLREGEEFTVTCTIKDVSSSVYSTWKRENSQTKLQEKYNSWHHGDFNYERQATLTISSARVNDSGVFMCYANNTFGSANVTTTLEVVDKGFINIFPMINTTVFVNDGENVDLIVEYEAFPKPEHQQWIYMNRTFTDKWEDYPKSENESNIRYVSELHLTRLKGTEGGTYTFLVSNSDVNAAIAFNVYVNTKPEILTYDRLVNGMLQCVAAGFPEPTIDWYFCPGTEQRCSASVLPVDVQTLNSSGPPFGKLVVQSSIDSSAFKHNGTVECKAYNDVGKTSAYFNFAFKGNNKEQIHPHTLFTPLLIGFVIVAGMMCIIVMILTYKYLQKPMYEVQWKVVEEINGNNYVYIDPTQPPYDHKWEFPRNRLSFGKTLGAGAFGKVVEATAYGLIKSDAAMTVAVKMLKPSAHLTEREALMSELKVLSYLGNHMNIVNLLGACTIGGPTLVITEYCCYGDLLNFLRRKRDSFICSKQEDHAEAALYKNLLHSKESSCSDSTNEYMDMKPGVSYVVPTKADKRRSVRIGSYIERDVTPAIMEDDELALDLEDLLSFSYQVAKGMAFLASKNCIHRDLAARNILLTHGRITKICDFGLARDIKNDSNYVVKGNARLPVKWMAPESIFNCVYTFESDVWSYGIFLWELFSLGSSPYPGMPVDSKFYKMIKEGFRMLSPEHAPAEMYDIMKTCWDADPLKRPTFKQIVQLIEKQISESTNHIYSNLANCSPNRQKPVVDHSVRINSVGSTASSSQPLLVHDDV", "assay": "KinomeScan dissociation constant", "assay_type": "binding"}, "MET(M250T)": {"target": "MET(M250T) (Homo sapiens, UniProt P08581, M1250T)", "sequence (P08581 956-1390 M1250T limits assumed)": "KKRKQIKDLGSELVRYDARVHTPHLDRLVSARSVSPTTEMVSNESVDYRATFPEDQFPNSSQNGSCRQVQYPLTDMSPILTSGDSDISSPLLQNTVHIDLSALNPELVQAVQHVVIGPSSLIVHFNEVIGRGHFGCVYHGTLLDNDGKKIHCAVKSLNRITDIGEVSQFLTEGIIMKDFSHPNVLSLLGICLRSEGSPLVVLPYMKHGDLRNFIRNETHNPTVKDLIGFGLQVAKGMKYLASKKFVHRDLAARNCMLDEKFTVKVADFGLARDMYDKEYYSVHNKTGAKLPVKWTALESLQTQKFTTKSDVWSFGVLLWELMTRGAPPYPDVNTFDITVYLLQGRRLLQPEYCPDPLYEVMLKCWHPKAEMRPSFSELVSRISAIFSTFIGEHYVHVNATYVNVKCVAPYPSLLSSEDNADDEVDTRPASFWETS", "assay": "enzymatic kinase assay on potential off-target", "assay_type": "biochemical"}, "KIT(V559D,T670I)": {"target": "KIT(V559D,T670I) (Homo sapiens, UniProt P10721, T670I/V559D)", "sequence (P10721 26-976 V559D/T670I)": "as the sequence (P10721 26-976 L576P) above, with V534D, P551L, T645I counted along it", "assay": "KinomeScan dissociation constant", "assay_type": "binding"}, "p38a": {"target": "p38a (Homo sapiens, UniProt Q16539)", "sequence (Q16539 whole entry)": "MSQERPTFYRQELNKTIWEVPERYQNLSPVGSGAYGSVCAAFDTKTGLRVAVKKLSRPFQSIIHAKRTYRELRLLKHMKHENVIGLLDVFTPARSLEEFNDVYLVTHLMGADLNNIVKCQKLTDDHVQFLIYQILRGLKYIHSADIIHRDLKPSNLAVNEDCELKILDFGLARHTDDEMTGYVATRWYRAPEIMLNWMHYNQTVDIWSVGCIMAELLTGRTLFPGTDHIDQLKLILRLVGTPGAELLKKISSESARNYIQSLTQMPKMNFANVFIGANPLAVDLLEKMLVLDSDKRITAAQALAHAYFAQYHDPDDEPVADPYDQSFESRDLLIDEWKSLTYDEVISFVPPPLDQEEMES", "assay": "KiNativ cellular kinase profiling", "assay_type": "cell-based", "settings": "A375 cells, 1 μM, 3 hours"}, "PIK3C3": {"target": "PIK3C3 (Homo sapiens, UniProt Q8NEB9)", "sequence (Q8NEB9 whole entry)": "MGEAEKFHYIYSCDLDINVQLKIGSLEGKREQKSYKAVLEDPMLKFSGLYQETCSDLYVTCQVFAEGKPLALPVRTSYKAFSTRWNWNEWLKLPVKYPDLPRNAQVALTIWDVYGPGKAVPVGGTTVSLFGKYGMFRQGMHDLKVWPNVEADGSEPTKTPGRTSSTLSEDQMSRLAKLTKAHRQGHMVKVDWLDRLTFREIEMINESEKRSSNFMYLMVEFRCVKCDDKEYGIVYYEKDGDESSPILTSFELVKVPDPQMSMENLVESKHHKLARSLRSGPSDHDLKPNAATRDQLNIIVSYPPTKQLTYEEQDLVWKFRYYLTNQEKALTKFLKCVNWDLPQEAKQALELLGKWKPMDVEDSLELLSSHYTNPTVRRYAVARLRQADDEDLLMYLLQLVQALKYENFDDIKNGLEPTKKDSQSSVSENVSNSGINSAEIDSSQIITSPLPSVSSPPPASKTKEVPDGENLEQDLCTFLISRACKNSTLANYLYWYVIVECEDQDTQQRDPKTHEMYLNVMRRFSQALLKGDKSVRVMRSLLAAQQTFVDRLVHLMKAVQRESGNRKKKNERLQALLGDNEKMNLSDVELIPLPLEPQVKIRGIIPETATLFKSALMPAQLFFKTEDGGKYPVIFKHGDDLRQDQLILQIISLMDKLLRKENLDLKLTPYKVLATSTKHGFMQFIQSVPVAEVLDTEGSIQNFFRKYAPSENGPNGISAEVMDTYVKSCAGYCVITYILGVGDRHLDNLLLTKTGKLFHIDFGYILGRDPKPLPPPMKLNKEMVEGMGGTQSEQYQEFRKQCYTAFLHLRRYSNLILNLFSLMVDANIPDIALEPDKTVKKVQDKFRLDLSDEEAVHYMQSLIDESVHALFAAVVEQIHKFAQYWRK", "assay": "KiNativ cellular kinase profiling", "assay_type": "cell-based", "settings": "A375 cells, 1 μM, 3 hours, PIK3C3, labeling site ATP"}, "PIP4K2C": {"target": "T2, PIP4K2C (Homo sapiens, UniProt Q8TBX8)", "T2 sequence (Q8TBX8 1-421)": "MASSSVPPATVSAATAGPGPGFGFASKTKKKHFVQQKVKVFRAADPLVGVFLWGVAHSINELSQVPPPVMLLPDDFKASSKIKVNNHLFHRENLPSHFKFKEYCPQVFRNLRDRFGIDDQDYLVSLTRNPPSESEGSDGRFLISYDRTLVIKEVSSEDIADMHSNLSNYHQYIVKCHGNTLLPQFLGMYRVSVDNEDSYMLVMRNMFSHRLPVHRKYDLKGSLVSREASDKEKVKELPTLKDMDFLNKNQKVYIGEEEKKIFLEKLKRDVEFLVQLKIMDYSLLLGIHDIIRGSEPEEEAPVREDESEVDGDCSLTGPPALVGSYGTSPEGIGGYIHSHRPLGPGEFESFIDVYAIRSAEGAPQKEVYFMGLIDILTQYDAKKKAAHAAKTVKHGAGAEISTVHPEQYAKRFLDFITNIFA", "assay": "KiNativ cellular kinase profiling", "assay_type": "cell-based", "settings": "A375 cells, 1 μM, 3 hours, labeling site ATP"}, "DNAPK": {"target": "DNAPK (Homo sapiens, UniProt P78527)", "assay": "KiNativ cellular kinase profiling", "assay_type": "cell-based", "settings": "A375 cells, 1 μM, 3 hours, labeling site ATP"}, "JNK": {"test_system": "JNK", "assay": "pulse-chase ATP-biotin binding kinetics assay in A375 cells", "assay_type": "cell-based", "settings": "same pulse-chase protocol", "in_short": "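A375 cells treated with 1 μM test compound for 1–5 h, then washed three times in PBS. Lysed in NP-40/CHAPS buffer for 30 min at 4°C, cleared, and gel-filtered into HEPES kinase buffer (about 5–15 mg/ml protein). Lysate labelled with 5 μM ATP-biotin probe for 1 h, reduced with DTT, alkylated with iodoacetamide, and pulled down on streptavidin for 2 h. Read-out: SDS-PAGE and JNK immunoblot.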"}, "[5]": {"test_system": "c-Jun phosphorylation in HeLa and A375 cells", "assay": "cellular c-Jun phosphorylation, statements for both assay formats", "assay_type": "cell-based", "settings": "relative to JNK-IN-5"}},
  "data": [
    {"smiles": "CN(C)C/C=C/C(=O)Nc1cccc(C(=O)Nc2ccc(Nc3nccc(-c4cccnc4)n3)cc2)c1", "note": "[JNK-IN-7]", "values": [
      {"measurement": "number of kinases with binding inhibition of 95% or more", "setting": "[1]; 1.0 μM", "value": "approximately 14 kinases"},
      {"measurement": "IC50", "setting": "IRAK1 [2]", "value": "< 200", "unit": "nM"},
      {"measurement": "IC50", "setting": "ERK8", "value": "< 200", "unit": "nM"},
      {"measurement": "IC50", "setting": "NUAK1", "value": "< 200", "unit": "nM"},
      {"measurement": "number of additional kinases with Kd or IC50 of 100 nM or less", "setting": "[3]", "value": "eight"},
      {"measurement": "covalent modification of JNK3 (mass spectrometry)", "setting": "JNK3", "value": "addition of a single molecule of inhibitor to the protein and labeling of Cys154"},
      {"measurement": "IC50", "setting": "IRAK1 [4]", "value": "~10", "unit": "nM"},
      {"measurement": "Kd", "setting": "KIT(L576P)", "value": 40, "unit": "nM"}
    ]},
    {"smiles": "Cc1cc(NC(=O)c2cccc(NC(=O)/C=C/CN(C)C)c2)ccc1Nc1nccc(-c2cccnc2)n1", "note": "[JNK-IN-8]", "values": [
      {"measurement": "IC50", "setting": "MET(M250T)", "value": "> 10000", "unit": "nM"},
      {"measurement": "Kd", "setting": "KIT(V559D,T670I)", "value": 56, "unit": "nM"}
    ]},
    {"smiles": "CN(C)C/C=C/C(=O)Nc1cccc(C(=O)Nc2ccc(Nc3nccc(/C(C#N)=C4\\Nc5ccccc5S4)n3)cc2)c1", "note": "[JNK-IN-12]", "values": [
      {"measurement": "S (10) score (ratio number of kinases inhibited more than 90 percent)", "setting": "[1]; screening concentration 1 μM", "value": 0.025},
      {"measurement": "Percent inhibition of kinase labeling by ATP-biotin", "setting": "p38a; labeling site Lys2", "value": "−28", "unit": "%"},
      {"measurement": "Percent inhibition of kinase labeling by ATP-biotin", "setting": "p38a; labeling site Other", "value": "−13.8", "unit": "%"},
      {"measurement": "Percent inhibition of kinase labeling by ATP-biotin", "setting": "PIK3C3; first of two table lines", "value": 7.5, "unit": "%"},
      {"measurement": "Percent inhibition of kinase labeling by ATP-biotin", "setting": "PIK3C3; second of two table lines", "value": "−0.5", "unit": "%"},
      {"measurement": "Percent inhibition of kinase labeling by ATP-biotin", "setting": "PIP4K2C; first of two table lines", "value": 43.9, "unit": "%"},
      {"measurement": "Percent inhibition of kinase labeling by ATP-biotin", "setting": "PIP4K2C; second of two table lines", "value": 42.6, "unit": "%"},
      {"measurement": "Percent inhibition of kinase labeling by ATP-biotin", "setting": "DNAPK; first of two table lines", "value": "−65.4", "unit": "%"},
      {"measurement": "Percent inhibition of kinase labeling by ATP-biotin", "setting": "DNAPK; second of two table lines", "value": "−80.7", "unit": "%"}
    ]},
    {"smiles": "CCC(=O)Nc1cccc(C(=O)Nc2ccc(Nc3nccc(-c4cccnc4)n3)cc2)c1", "note": "[JNK-IN-6]", "values": [
      {"measurement": "protection of JNK from labeling by ATP-biotin", "setting": "JNK", "value": "incapable of protecting JNK from labeling by ATP-biotin"},
      {"measurement": "fold loss in potency / fold higher IC50 for cellular JNK inhibition", "setting": "[5]", "value": 50, "unit": "fold"},
      {"measurement": "Percent inhibition of kinase labeling by ATP-biotin", "setting": "p38a; labeling site Lys2", "value": 32.6, "unit": "%"},
      {"measurement": "Percent inhibition of kinase labeling by ATP-biotin", "setting": "p38a; labeling site Other", "value": 12.4, "unit": "%"},
      {"measurement": "Percent inhibition of kinase labeling by ATP-biotin", "setting": "PIK3C3; first of two table lines", "value": 26.5, "unit": "%"},
      {"measurement": "Percent inhibition of kinase labeling by ATP-biotin", "setting": "PIK3C3; second of two table lines", "value": 3.1, "unit": "%"},
      {"measurement": "Percent inhibition of kinase labeling by ATP-biotin", "setting": "PIP4K2C; first of two table lines", "value": "−4.7", "unit": "%"},
      {"measurement": "Percent inhibition of kinase labeling by ATP-biotin", "setting": "PIP4K2C; second of two table lines", "value": 35.7, "unit": "%"},
      {"measurement": "Percent inhibition of kinase labeling by ATP-biotin", "setting": "DNAPK; first of two table lines", "value": 51.1, "unit": "%"},
      {"measurement": "Percent inhibition of kinase labeling by ATP-biotin", "setting": "DNAPK; second of two table lines", "value": 31.7, "unit": "%"}
    ]}
  ]
}
